Reference: publication PMC8861878 (The Journal of pharmacy and pharmacology, 2020)

Key:
CYP2E1 = CYP2E1 (Homo sapiens, UniProt P05181); assay: Inhibition of CYP2E1; format: in vitro ADME; conditions: isobavachin 1, 10, 100 μM; substrate chlorzoxazone (200 μM)
Outline: (§1)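 Recombinant human CYPs (CYP1A2 and 3A4 at 0.05 mg/ml; CYP2C8 and 2E1 at 0.1 mg/ml) with probe substrate in Tris-HCl 50 mM pH 7.4, MgCl2 5 mM and NADPH 1 mM at 37 °C for 60 min. Run without (control) or with test compound at 1, 10 or 100 μM. Acetonitrile stop; metabolite by UHPLC-TQD-MS; activity versus control, triplicate.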

UGT1A6 = target: T1, UGT1A6 (Homo sapiens, UniProt P19224); assay: Glucuronidation of isobavachin by recombinant UGT1A6, enzyme kinetics; format: in vitro ADME; conditions: substrate inhibition constant, substrate inhibition model
T1 sequence (P19224 27-532): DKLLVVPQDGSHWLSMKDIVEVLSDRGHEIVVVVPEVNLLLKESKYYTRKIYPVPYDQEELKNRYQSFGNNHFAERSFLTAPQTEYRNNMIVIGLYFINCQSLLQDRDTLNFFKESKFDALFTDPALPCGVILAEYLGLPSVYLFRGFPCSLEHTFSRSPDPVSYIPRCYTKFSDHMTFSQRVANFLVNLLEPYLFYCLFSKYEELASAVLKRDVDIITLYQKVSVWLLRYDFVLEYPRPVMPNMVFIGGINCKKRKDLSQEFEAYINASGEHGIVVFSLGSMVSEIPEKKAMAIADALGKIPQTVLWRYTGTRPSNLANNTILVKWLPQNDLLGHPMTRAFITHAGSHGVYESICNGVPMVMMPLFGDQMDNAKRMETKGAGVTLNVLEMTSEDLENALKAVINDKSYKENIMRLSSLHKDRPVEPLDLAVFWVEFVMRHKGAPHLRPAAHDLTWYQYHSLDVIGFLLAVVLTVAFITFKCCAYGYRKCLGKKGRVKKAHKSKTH

CYP2C8 = target: T2, CYP2C8 (Homo sapiens, UniProt P10632); assay: Inhibition of CYP2C8; format: in vitro ADME; conditions: isobavachin 1, 10, 100 μM; substrate paclitaxel (60 μM)
T2 sequence (P10632 1-490): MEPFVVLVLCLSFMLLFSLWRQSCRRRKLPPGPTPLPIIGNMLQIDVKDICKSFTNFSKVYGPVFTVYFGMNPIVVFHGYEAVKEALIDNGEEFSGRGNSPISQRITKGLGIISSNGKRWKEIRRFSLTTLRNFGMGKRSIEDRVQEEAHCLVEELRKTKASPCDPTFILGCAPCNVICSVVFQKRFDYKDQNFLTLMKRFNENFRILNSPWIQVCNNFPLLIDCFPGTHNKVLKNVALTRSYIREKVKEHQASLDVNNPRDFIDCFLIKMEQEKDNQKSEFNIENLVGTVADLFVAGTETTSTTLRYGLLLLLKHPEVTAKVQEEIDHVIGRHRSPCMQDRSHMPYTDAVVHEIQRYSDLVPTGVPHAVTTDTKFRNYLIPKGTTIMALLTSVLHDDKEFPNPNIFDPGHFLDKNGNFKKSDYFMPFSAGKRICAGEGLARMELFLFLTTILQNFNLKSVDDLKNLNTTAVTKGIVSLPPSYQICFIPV
Outline: as §1

UGT1A1 = target: T3, UGT1A1 (Homo sapiens, UniProt P22309); assay: Inhibition of UGT1A1; format: in vitro ADME
T3 sequence (P22309 26-533): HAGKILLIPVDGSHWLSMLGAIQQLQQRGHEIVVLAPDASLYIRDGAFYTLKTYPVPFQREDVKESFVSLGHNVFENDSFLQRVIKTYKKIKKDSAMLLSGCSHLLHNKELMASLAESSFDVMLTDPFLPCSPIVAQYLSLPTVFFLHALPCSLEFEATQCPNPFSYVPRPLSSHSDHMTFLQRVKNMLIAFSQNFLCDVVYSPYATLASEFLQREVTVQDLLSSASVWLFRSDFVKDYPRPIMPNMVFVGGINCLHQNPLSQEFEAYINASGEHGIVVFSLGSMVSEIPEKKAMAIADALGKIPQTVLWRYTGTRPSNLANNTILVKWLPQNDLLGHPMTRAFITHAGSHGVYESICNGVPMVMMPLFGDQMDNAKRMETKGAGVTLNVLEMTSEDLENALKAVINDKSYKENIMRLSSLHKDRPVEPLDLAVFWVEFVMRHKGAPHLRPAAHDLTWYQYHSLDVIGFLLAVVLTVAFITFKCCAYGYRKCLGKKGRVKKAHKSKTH

CYP1A2 = target: T4, CYP1A2 (Homo sapiens, UniProt P05177); assay: Inhibition of CYP1A2; format: in vitro ADME; conditions: isobavachin 1, 10, 100 μM; substrate phenacetin (100 μM)
T4 sequence (P05177 1-516): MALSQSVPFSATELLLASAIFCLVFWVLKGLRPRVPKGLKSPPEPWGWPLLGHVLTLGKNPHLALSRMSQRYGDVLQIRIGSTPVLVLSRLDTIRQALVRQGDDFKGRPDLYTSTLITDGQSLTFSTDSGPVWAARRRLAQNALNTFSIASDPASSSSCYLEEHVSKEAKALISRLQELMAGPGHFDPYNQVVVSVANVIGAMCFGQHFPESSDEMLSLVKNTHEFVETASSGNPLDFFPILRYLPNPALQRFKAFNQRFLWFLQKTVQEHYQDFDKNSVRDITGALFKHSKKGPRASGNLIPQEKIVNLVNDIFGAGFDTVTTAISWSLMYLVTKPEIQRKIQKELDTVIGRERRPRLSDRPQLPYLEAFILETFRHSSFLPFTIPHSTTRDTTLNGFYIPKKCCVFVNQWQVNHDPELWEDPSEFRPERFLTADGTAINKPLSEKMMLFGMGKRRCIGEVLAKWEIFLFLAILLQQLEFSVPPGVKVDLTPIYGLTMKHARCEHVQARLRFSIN
Outline: as §1

expressed UGT enzymes = assay: Reaction phenotyping with expressed UGT enzymes; format: in vitro ADME, human; conditions: isobavachin at 10 μM (Figure S4B)

CYP2E1, sequence (P05181 whole entry): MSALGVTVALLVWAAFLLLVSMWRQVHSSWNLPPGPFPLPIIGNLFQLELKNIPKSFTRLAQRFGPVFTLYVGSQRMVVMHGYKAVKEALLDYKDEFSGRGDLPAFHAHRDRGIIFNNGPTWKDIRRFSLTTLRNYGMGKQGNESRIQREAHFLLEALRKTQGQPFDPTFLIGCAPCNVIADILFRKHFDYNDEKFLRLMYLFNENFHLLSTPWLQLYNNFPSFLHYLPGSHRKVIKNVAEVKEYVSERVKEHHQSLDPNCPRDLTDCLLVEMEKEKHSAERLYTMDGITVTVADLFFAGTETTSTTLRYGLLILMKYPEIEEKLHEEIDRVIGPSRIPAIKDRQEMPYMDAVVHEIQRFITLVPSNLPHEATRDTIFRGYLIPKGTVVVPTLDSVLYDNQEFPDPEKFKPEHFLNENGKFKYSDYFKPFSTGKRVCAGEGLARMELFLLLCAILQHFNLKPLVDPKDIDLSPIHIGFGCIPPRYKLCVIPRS

`CC(C)=CCc1c(O)ccc2c1O[C@H](c1ccc(O)cc1)CC2=O` [isobavachin] was tested, and the inhibitory effects (CYP2E1) was “negligible or weak”, the Ki (UGT1A6; formation of G1) was 21.97 ± 5.84 µM and the Ki (UGT1A6; formation of G2) was 12.71 ± 2.60 µM. For the same compound, the inhibitory effects (CYP2C8) was “negligible or weak”, the IC50 (UGT1A1) was 1.53 ± 0.39 µM and the residual activities (UGT1A1; 10 μM isobavachin) was 4.58 % of the negative control. For the same compound, the Ki (UGT1A1; Ki, substrate estradiol, competitive model (selected, smallest AIC and SC)) was 3.05 ± 0.41 µM, the Inhibition type (UGT1A1; based on the smallest AIC and SC values) was “competitive inhibition” and the α (UGT1A1; substrate estradiol, mixed-type model) was 8.01 ± 2.56. For the same compound, the inhibitory effects (CYP1A2) was “negligible or weak” and the “UGT enzymes involved in glucuronidation” value (expressed UGT enzymes) was “UGT1A1, 1A6, 1A7, 1A8, 1A9 and 2B4 have an important role in glucuronidation reaction”.
